Assay results: ChEMBL document CHEMBL1926611, “Synthesis and biological evaluation of 4-[3-chloro-4-(3-fluorobenzyloxy)anilino]-6-(3-substituted-phenoxy)pyrimidines as dual EGFR/ErbB-2 kinase inhibitors” (Bioorg Med Chem, 2012)

Key:
[1] = target: Epidermal growth factor receptor (Homo sapiens, UniProt P00533); test: Inhibition of human EGFR preincubated 2 hrs prior addition of ATP by HTRF assay
[2] = target: Receptor tyrosine-protein kinase erbB-2 (Homo sapiens, UniProt P04626); test: Inhibition of human ErbB2 preincubated for 2 hrs prior addition of ATP by HTRF assay
In short: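 Wild-type ErbB-2(676–1255) was used in an HTRF KinEASE-TK format. Kinase, substrate peptide and inhibitor were combined, and ATP started the reaction. Detection used Eu-cryptate anti-phosphotyrosine antibody plus XL665-streptavidin, with time-resolved FRET read after 320 excitation. The emission ratio across ten concentrations (0.01–10,000 nM, including no inhibitor) gave IC50, with duplicate reactions and ≥2 independent determinations.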

[3] = system: SK-OV-3; test: Cytotoxicity against human SKOV3 cells overexpressing ErbB2 after 72 hrs by MTT assay; details: SK-OV-3, 72 h
[4] = system: A-431; test: Cytotoxicity against human A431 cells overexpressing EGFR after 72 hrs by MTT assay; details: A-431, 72 h

Epidermal growth factor receptor, sequence (P00533 whole entry): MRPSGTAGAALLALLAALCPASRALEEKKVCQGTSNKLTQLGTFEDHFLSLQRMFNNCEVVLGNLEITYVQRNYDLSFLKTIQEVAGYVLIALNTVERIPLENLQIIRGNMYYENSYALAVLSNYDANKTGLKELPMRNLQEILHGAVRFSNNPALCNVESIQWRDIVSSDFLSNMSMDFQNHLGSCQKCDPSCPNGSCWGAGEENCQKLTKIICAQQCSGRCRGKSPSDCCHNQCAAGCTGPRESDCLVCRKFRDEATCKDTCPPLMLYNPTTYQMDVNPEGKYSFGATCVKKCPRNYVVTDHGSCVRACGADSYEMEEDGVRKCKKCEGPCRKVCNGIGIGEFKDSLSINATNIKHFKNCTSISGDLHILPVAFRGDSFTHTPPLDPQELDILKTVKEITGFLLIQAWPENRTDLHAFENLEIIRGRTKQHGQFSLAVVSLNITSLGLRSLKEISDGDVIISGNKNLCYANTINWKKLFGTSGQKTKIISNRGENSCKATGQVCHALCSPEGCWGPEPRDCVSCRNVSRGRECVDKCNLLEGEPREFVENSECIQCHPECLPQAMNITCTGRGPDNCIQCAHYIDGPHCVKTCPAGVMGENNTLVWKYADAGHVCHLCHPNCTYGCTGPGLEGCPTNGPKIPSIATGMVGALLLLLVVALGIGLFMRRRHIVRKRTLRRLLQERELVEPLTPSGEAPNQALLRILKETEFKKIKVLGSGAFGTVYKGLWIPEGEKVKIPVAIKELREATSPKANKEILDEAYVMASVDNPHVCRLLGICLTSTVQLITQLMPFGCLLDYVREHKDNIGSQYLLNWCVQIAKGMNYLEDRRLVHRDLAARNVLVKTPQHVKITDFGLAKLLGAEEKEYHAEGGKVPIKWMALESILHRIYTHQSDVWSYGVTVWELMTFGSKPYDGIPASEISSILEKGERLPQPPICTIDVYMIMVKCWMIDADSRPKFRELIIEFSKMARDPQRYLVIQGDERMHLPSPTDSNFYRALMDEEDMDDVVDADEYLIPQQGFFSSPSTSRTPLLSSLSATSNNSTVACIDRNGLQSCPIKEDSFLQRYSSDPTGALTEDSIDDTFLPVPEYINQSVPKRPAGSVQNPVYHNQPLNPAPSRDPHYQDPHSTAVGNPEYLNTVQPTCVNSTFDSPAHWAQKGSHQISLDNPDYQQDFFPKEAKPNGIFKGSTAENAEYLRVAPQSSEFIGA
Receptor tyrosine-protein kinase erbB-2, sequence (P04626 whole entry): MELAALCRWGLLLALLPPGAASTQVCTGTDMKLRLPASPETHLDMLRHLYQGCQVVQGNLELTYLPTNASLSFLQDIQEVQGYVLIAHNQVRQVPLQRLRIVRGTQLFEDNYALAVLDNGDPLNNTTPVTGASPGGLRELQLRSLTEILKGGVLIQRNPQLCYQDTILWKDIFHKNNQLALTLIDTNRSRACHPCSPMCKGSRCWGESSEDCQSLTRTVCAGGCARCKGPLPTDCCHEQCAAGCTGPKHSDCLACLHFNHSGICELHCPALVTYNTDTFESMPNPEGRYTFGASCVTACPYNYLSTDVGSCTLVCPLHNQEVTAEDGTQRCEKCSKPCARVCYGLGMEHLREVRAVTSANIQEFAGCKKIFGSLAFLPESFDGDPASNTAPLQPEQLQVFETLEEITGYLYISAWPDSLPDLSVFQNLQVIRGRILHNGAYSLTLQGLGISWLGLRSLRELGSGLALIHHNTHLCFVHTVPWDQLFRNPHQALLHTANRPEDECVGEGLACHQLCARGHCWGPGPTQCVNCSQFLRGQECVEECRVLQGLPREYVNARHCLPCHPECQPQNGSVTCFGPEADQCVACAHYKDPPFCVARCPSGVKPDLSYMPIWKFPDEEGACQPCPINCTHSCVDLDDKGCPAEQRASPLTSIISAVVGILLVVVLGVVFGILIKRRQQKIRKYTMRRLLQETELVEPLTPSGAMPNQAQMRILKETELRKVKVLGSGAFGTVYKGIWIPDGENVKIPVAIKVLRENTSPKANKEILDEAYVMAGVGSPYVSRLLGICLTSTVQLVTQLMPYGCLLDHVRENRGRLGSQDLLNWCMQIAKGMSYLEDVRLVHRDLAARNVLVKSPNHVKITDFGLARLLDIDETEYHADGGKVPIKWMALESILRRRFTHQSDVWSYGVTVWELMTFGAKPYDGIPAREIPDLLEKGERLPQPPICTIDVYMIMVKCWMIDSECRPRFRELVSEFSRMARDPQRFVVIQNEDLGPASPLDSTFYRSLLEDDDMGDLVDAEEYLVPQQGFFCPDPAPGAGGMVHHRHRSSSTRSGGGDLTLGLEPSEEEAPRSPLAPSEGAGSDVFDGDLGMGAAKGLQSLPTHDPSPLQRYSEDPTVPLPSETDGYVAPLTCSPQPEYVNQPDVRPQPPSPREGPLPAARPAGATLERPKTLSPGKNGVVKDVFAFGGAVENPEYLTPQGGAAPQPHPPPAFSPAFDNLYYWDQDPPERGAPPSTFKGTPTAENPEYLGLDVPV

IC50 [1] [µM] | IC50 [2] [µM] | Compound | IC50 [3] [µM] | IC50 [4] [µM]
0.473 | 0.559 | Nc1cccc(Oc2cc(Nc3ccc(OCc4cccc(F)c4)c(Cl)c3)ncn2)c1 | 12.2 | 8.92
1.67 | 3.74 | O=C(/C=C/c1ccccc1)Nc1cccc(Oc2cc(Nc3ccc(OCc4cccc(F)c4)c(Cl)c3)ncn2)c1 | 20.7 | 11.2
> 10 | > 10 | Fc1cccc(COc2ccc(Nc3cc(Oc4cccc(NCc5ccccc5)c4)ncn3)cc2Cl)c1 | 17.9 | 3.11
0.061 | 0.042 | Nc1cc(Nc2cccc(Oc3cc(Nc4ccc(OCc5cccc(F)c5)c(Cl)c4)ncn3)c2)ncn1 | 0.71 | 4.24
> 10 | > 10 | O=C(Nc1cccc(Oc2cc(Nc3ccc(OCc4cccc(F)c4)c(Cl)c3)ncn2)c1)c1ccc([N+](=O)[O-])cc1 | 10.2 | 6.72
0.627 | 0.834 | O=C(Cc1cc(F)c(F)cc1F)Nc1cccc(Oc2cc(Nc3ccc(OCc4cccc(F)c4)c(Cl)c3)ncn2)c1 | 26.1 | 9.29
 |  | CS(=O)(=O)CCNCc1ccc(-c2ccc3ncnc(Nc4ccc(OCc5cccc(F)c5)c(Cl)c4)c3c2)o1 [LAPATINIB] | 2.99 | 
0.721 | 2.14 | O=C(COc1cc(F)c(F)c(F)c1)Nc1cccc(Oc2cc(Nc3ccc(OCc4cccc(F)c4)c(Cl)c3)ncn2)c1 | > 30 | 13.2
0.523 | 1.23 | COc1ccc(/C=C/C(=O)Nc2cccc(Oc3cc(Nc4ccc(OCc5cccc(F)c5)c(Cl)c4)ncn3)c2)cc1OC | > 30 | > 20
 | 0.219 | CCOC(=O)CNc1cccc(Oc2cc(Nc3ccc(OCc4cccc(F)c4)c(Cl)c3)ncn2)c1 | 9.18 | 
0.108 | 0.135 | CC(=O)Nc1cccc(Oc2cc(Nc3ccc(OCc4cccc(F)c4)c(Cl)c3)ncn2)c1 | 3.95 | 12
0.037 | 0.029 | C=CC(=O)Nc1cccc(Oc2cc(Nc3ccc(OCc4cccc(F)c4)c(Cl)c3)ncn2)c1 | 0.89 | 3.25
> 10 | > 10 | COc1ccc(OCC(=O)Nc2cccc(Oc3cc(Nc4ccc(OCc5cccc(F)c5)c(Cl)c4)ncn3)c2)cc1OC |  | 6.42
0.129 | 0.196 | CCOC(=O)/C=C/C(=O)Nc1cccc(Oc2cc(Nc3ccc(OCc4cccc(F)c4)c(Cl)c3)ncn2)c1 | 1.29 | 7
1.2 | 2.42 | O=[N+]([O-])c1cccc(Oc2cc(Nc3ccc(OCc4cccc(F)c4)c(Cl)c3)ncn2)c1 | > 30 | 10.4
0.821 | 1.29 | O=C(/C=C/c1ccc(F)cc1)Nc1cccc(Oc2cc(Nc3ccc(OCc4cccc(F)c4)c(Cl)c3)ncn2)c1 | > 30 | 18.1
0.065 | 0.079 | O=C(COc1ccccc1)Nc1cccc(Oc2cc(Nc3ccc(OCc4cccc(F)c4)c(Cl)c3)ncn2)c1 | 9.1 | 14.9
0.048 | 0.038 | N#CCC(=O)Nc1cccc(Oc2cc(Nc3ccc(OCc4cccc(F)c4)c(Cl)c3)ncn2)c1 | 8.42 | 5.17
